iPSC survival up: enhancers of human iPSC single-cell survival. AID 602274. survival enhancement, % at 20 µM. hiPSC single-cell survival, ATPlite luminescence; 100% = ROCK inhibitor wells, 0% = DMSO. actives 0.044% (n = 360,000); in the data active means survival enhancement above about 18%;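 further: cells exposed to compounds for 16 hours before the ATP read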
DAGLB inhibitor: diacylglycerol lipase beta (human) inhibition; HEK293T DAGLB membrane lysate, EnzChek fluorogenic substrate; inhibition, % at 5.17 µM; actives 0.059% (n = 340,000); in the data active means inhibition above about 34%
Target sequence (Q8NCG7 whole entry, looked up): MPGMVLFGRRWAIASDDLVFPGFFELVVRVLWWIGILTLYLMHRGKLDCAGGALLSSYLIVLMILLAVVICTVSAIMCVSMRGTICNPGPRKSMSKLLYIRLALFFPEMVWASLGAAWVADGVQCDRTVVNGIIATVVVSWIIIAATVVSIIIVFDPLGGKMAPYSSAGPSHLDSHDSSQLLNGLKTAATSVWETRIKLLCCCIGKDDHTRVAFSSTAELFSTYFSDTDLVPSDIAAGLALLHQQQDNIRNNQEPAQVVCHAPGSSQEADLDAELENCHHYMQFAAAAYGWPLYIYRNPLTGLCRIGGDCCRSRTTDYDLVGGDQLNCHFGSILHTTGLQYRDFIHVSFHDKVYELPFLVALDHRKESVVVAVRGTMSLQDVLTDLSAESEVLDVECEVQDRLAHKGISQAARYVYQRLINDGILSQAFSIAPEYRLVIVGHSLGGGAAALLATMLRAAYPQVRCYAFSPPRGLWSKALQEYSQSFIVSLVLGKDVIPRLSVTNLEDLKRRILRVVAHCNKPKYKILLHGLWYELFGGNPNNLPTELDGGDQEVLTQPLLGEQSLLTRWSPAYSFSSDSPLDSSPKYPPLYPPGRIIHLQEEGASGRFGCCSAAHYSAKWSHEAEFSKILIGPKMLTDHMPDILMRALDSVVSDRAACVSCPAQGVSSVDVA
Cneo AK release: causes C. neoformans cell lysis; adenylate kinase release luminescence, 4 h; normalised: neutral wells 0, clomiphene wells 100; lysis activity, % at 15 µM; actives 0.2% (n = 360,000); AID 651654;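 active means mean lysis activity across replicates of at least 80%, whatever share of replicates individually reach that level; inactive means mean lysis activity below 80%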
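Material: C. neoformans cells; Schedule: 4 h static compound exposure, 37 °C, read 1 h post-reagent; Measured by: adenylate kinase release luminescence; Read-out: signal increase indicating cell lysis; Controls: Clomiphene as positive lysis control.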
Ecoli rRNA inh: inhibits bacterial ribosomal RNA function over humanized ribosomes. E. coli WT GFP vs humanized-ribosome RFP mutants, fluorescence, 24 h; stronger effect = lower value; DMSO median 0, no signal -100. GFP signal change (wild-type ribosome), % (test concentration not listed). actives 1.6% (n = 350,000);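 active means significant combined selectivity score with lowered wild-type GFP, culture density cut under 30%, mutant RFP and density less affected; inactive means any of these conditions unmet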
MT1-MMP act inh: MT1-MMP (human) activation inhibition | P50281 | HT1080 RFP-PRO-GFP cells, GFP/RFP ratio fluorescence, overnight; percent of plate control window, DMSO zero | GFP/RFP ratio change, % at 20 µM | actives 0.061% (n = 360,000) | AID 651647;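 active means GFP/RFP ratio change of at least 30% with cell ATP level not reduced by more than half and red fluorescence within 50% of control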
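Assay system – RFP-PRO-GFP reporter HT1080 cells · Compound dosing – single dose of 20 µM compound, 1% DMSO final · Incubation – overnight compound exposure at 37 °C · Measure – GFP/RFP fluorescence ratio · Benchmarks – DMSO wells and RFP-L50D-GFP cells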
SKN-1 inh: blocks SKN-1 activity in C. elegans. actives 0.49% (n = 360,000). C. elegans VP596 Pgst-4::GFP/RFP ratio, acrylamide-induced, 24 h. inhibition, % at 21.8 µM;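 active means interference check ratio from 0.5 to 1.5 plus GFP to RFP signal ratio inhibition reaching or exceeding a fixed threshold, cut at about 30% in these data, passing the limit was not always enough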
AID977621: growth inhibition of wild-type GFP E. coli, dose response, H69 mutant RFP, cherry-pick. E. coli wild-type GFP strain growth, fluorescence, 24 h. shares compounds with Ecoli rRNA inh. activity change, negative = inhibition at 50 µM. 1,900 tested, under 10 active. AID 977621;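 active means Wild-type ribosome reporter drop at least double the humanized mutant ribosome reporter drop, growth loss under a set limit; inconclusive means no clear call, values can overlap the other calls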;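 further: wild-type GFP and H69 mutant RFP strains grown together 50/50 in each well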
AID977628: growth of wild-type and h24-humanized E. coli strains – h24 mutant RFP vs wild-type GFP, cherry-pick, dose response | shares compounds with Ecoli rRNA inh | E. coli WT GFP strain growth, fluorescence, 24 h | activity change, negative = inhibition at 50 µM | 1,900 tested, under 10 active;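 active means compound lowering the normal-ribosome reporter at least twice as much as the humanized-ribosome reporter, growth loss under a set limit; inconclusive means no clear call, values can overlap the other calls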;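 further: wild-type GFP and h24 humanized RFP strains co-cultured 1 to 1 per well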
A number is an active result; – = inactive; ? = inconclusive; · = no result given. A selection: hits, their analogues and other compounds. The true share with any hit is near 1.8%.

SMILES	iPSC survival up	DAGLB inhibitor	Cneo AK release	Ecoli rRNA inh	MT1-MMP act inh	SKN-1 inh	AID977621	AID977628
O=C(Cn1c(CO)nc2ccccc21)NCCc1ccc(F)cc1	–	–	–	-19	–	–	?	·
C[C@@H]1CN([C@H](C)CO)C(=O)c2cc(C#CC3CCCCC3)cnc2O[C@H]1CN(C)Cc1cncnc1	·	·	–	–	·	·	·	·
Nc1[nH]c(C(=O)c2ccccc2)c(-c2ccc(Br)cc2)c1C(=O)c1cccs1	–	·	·	-34	–	–	?	·
C[C@@H]1CCCCO[C@H](CN(C)C(=O)CCCN(C)C)[C@H](C)CN([C@H](C)CO)C(=O)c2cc(NC(=O)Nc3cccc4ccccc34)ccc2O1	·	·	–	–	·	·	·	?
N#C/C(=C/c1ccc(Sc2nc3ccccc3[nH]2)o1)c1cccc(Br)c1	–	–	–	·	–	–	·	·
CCCNC(=O)C[C@@H]1C[C@H]2c3cc(NS(C)(=O)=O)ccc3O[C@H]2[C@@H](CO)O1	·	·	–	–	·	·	·	·
CCCS(=O)(=O)N1CCCC(C(=O)NCc2cccnc2)C1 (stereo not drawn)	–	–	–	–	–	–	·	·
CN1/C(=C/C(=O)COC(=O)CN2C(=O)C3CC=CCC3C2=O)C(C)(C)c2ccccc21 (stereo not drawn)	–	–	–	–	–	–	·	·
CCc1cc2ccc(OC)cc2nc1SCC(=O)NNC(=O)c1ccco1	–	–	·	–	–	–	·	·
O=C(O)c1ccccc1NC(=O)C(c1ccccc1)c1ccccc1	–	–	–	-30	–	–	–	–
CCc1cc2ccc(OC)cc2nc1SCC(=O)N1CCN(C(=O)c2ccco2)CC1	–	–	–	-26	–	–	–	·
Cc1nc(N2CCC(C)CC2)c(C#N)c(C)c1[N+](=O)[O-]	–	–	·	-25	–	–	–	–
S=C(NCCCc1ccccc1)Nc1ccc(Cl)cc1	–	–	·	·	–	–	·	·
CC(C)NC(=O)Nc1ccc2c(c1)C(=O)N([C@H](C)CO)C[C@@H](C)[C@H](CN(C)S(=O)(=O)c1ccc(Cl)cc1)OCCCC[C@H](C)O2	·	·	–	–	·	·	·	·
CCC(=O)N1[C@@H]2c3ccc(C4=CCCC4)c(=O)n3C[C@H]1[C@H](CO)[C@H]2C(=O)N[C@H](C)c1ccccc1	·	·	–	–	·	·	·	·
Cc1noc(C)c1NC(=O)Nc1ccc2c(c1)C(=O)N([C@H](C)CO)C[C@H](C)[C@H](CN(C)S(=O)(=O)c1ccc(F)cc1)OCCCC[C@H](C)O2	·	·	–	–	·	·	·	·
Cc1ccccc1COc1ccc(-c2nn[nH]n2)cc1	–	–	–	-25	–	–	?	·
CCOc1ccc(-c2c(=O)n(OCC)c3ccccc3[n+]2[O-])cc1	–	–	–	–	–	–	·	·
O=C(CSCc1c(Cl)cccc1Cl)NCc1ccccn1	–	–	·	-23	–	–	–	–
COc1ccc(CNC(=O)CSCc2c(F)cccc2Cl)cc1	–	–	–	-27	–	–	–	·
COc1c(S(=O)(=O)N2CCCCC2)ccc2c(S(=O)(=O)N3CCCCC3)cccc12	–	–	–	·	–	–	·	·
O=C(NCCc1ccc(Cl)cc1)c1ccc2nc[nH]c2c1	–	–	·	-31.8	–	–	·	?
CC(C)NC(=O)Nc1ccc2c(c1)CC(=O)N([C@@H](C)CO)C[C@@H](C)[C@H](CN(C)C(=O)NC(C)C)O2	·	·	–	–	·	·	·	·
COc1cccc(-c2cccc(-c3nc(C(=O)N(C)C)cc4c3[C@H](CCO)N([S@@](=O)C(C)(C)C)C4)c2)c1	·	·	–	–	·	·	·	·
CN1CCN(C(=O)C[C@@H]2CC[C@@H]3[C@H](COC[C@@H](O)CN3C(=O)C3CC3)O2)CC1	·	·	–	–	·	·	·	·
SMILES	iPSC survival up	DAGLB inhibitor	Cneo AK release	Ecoli rRNA inh	MT1-MMP act inh	SKN-1 inh	AID977621	AID977628
Nc1nc(-c2cc(-c3ccccc3)no2)cs1	–	–	–	-19	–	–	–	?
O=C(NC1CCCC1)c1ccc([N+](=O)[O-])s1	–	–	·	-20	–	–	–	–
COc1ccccc1C1CCN(C(=O)c2cccs2)CC1	–	·	–	-25	–	–	–	–
CN1C(=O)c2cc(NC(=O)Cc3ccccc3)ccc2OC[C@@H]2O[C@@H](CC(=O)NCC3CC3)CC[C@H]21	·	·	–	–	·	·	·	·
COc1ccc(-c2noc(-c3ccoc3C)n2)cc1	–	–	·	–	–	–	·	·
Cc1ccc(S(=O)(=O)Nc2ccc3c(c2)CC(=O)N([C@@H](C)CO)C[C@@H](C)[C@@H](CN(C)CC2CCCCC2)O3)cc1	·	·	–	–	·	·	·	·
CC(C)NC(=O)N1CC[C@H]2[C@@H]1c1cc(C#Cc3cccnc3)ccc1N(C)[C@H]2CO	·	·	–	–	·	·	·	·
